Assay results from ChEMBL document CHEMBL4732241, “Synthesis of artemisinin-piperazine-furan ether hybrids and evaluation of in vitro cytotoxic activity” (Eur J Med Chem, 2021).

Tests used:
[1] = system: SMMC-7721; assay: Cytotoxicity against human SMMC-7721 cells assessed as cell viability after 24 hrs by MTT assay; format: functional, cell-based; settings: SMMC-7721, 24 h
In short: (§1)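 Cells pre-cultured 24 h at 37 C, then exposed for 24 h to compounds at […], with drug-free and DMSO solvent controls. MTT read-out: formazan dissolved in DMSO, absorbance at 568 nm. Inhibition rate taken relative to the negative control. IC50 from triplicate measurements.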

[2] = system: L02; assay: Cytotoxicity against human L02 cells assessed as cell viability after 24 hrs by MTT assay; format: functional, cell-based; settings: L02, 24 h; in short: as §1
[3] = system: SMMC-7721; assay: Induction of apoptosis in human SMMC-7721 cells assessed as viable cells at 0.1 ug/ml after 48 hrs annexin V-[…]/PI by flow cytometry (reference value: 93.54 to 94.31%); format: functional; settings: read-out: Activity
[4] = system: SMMC-7721; assay: Induction of apoptosis in human SMMC-7721 cells assessed as early apoptotic cells at 0.1 ug/ml after 48 hrs annexin V-[…]/PI by flow cytometry (reference value: 3.3 to 3.16%); format: functional; settings: dose 0.1 µg/ml
[5] = system: SMMC-7721; assay: Induction of apoptosis in human SMMC-7721 cells assessed as late apoptotic cells at 0.1 ug/ml after 48 hrs annexin V-[…]/PI by flow cytometry (reference value: 2.42 to 3%); format: functional; settings: dose 0.1 µg/ml
[6] = system: SMMC-7721; assay: Induction of apoptosis in human SMMC-7721 cells assessed as necrotic cells at 0.1 ug/ml after 48 hrs annexin V-[…]/PI by flow cytometry (reference value: 0.15 to 0.29%); format: functional; settings: dose 0.1 µg/ml
[7] = system: SMMC-7721; assay: Induction of apoptosis in human SMMC-7721 cells assessed as viable cells at 10 ug/ml after 48 hrs annexin V-[…]/PI by flow cytometry (reference value: 93.54 to 94.31%); format: functional; settings: read-out: Activity
[8] = system: SMMC-7721; assay: Induction of apoptosis in human SMMC-7721 cells assessed as early apoptotic cells at 10 ug/ml after 48 hrs annexin V-[…]/PI by flow cytometry (reference value: 3.3 to 3.16%); format: functional; settings: dose 10 µg/ml
[9] = system: SMMC-7721; assay: Induction of apoptosis in human SMMC-7721 cells assessed as late apoptotic cells at 10 ug/ml after 48 hrs annexin V-[…]/PI by flow cytometry (reference value: 2.42 to 3%); format: functional; settings: dose 10 µg/ml
[10] = system: SMMC-7721; assay: Induction of apoptosis in human SMMC-7721 cells assessed as necrotic cells at 10 ug/ml after 48 hrs annexin V-[…]/PI by flow cytometry (reference value: 0.15 to 0.29%); format: functional; settings: dose 10 µg/ml
[11] = system: SMMC-7721; assay: Induction of apoptosis in human SMMC-7721 cells assessed as viable cells at 100 ug/ml after 48 hrs annexin V-[…]/PI by flow cytometry (reference value: 93.54 to 94.31%); format: functional; settings: read-out: Activity
[12] = system: SMMC-7721; assay: Induction of apoptosis in human SMMC-7721 cells assessed as early apoptotic cells at 100 ug/ml after 48 hrs annexin V-[…]/PI by flow cytometry (reference value: 3.3 to 3.16%); format: functional; settings: dose 100 µg/ml
[13] = system: SMMC-7721; assay: Induction of apoptosis in human SMMC-7721 cells assessed as late apoptotic cells at 100 ug/ml after 48 hrs annexin V-[…]/PI by flow cytometry (reference value: 2.42 to 3%); format: functional; settings: dose 100 µg/ml
[14] = system: SMMC-7721; assay: Induction of apoptosis in human SMMC-7721 cells assessed as necrotic cells at 100 ug/ml after 48 hrs annexin V-[…]/PI by flow cytometry (reference value: 0.15 to 0.29%); format: functional; settings: dose 100 µg/ml
[15] = system: SMMC-7721; assay: Cytotoxicity against human SMMC-7721 cells assessed as cell viability after 48 hrs by MTT assay; format: functional, cell-based; settings: SMMC-7721, 48 h
In short: (§2)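 Cells pre-cultured 24 h at 37 C, then given fresh medium with compound at […] alongside drug-free and DMSO solvent controls. Incubated 48 h at 37 C, then MTT (2 mg/mL in PBS) added for 4 h. Formazan dissolved in DMSO and A568 read. Inhibition rate taken relative to the negative control. IC50 from triplicate measurements.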

[16] = system: SMMC-7721; assay: Cytotoxicity against human SMMC-7721 cells assessed as cell viability after 48 hrs in presence of 100 umol/L FeSO4 by MTT assay; format: functional, cell-based; settings: SMMC-7721, 48 h
[17] = system: MHCC97H; assay: Cytotoxicity against human MHCC97H cells assessed as cell viability after 48 hrs by MTT assay; format: functional, cell-based; in short: as §2
[18] = Cytotoxicity against human HCCLM3 cells assessed as cell viability after 48 hrs by MTT assay; format: functional, cell-based; settings: HCCLM3, 48 h; in short: as §2
[19] = system: Huh-7; assay: Cytotoxicity against human HUH-7 cells assessed as cell viability after 48 hrs by MTT assay; format: functional, cell-based; settings: Huh-7, 48 h; in short: as §2
[20] = system: HCT-116; assay: Cytotoxicity against human HCT-116 cells assessed as cell viability after 48 hrs by MTT assay; format: functional, cell-based; settings: HCT-116, 48 h; in short: as §2
[21] = system: CCD-18Co; assay: Cytotoxicity against human CCD-18C0 cells assessed as cell viability after 48 hrs by MTT assay; format: functional, cell-based; in short: as §2
[22] = system: MCF7; assay: Cytotoxicity against human MCF7 cells assessed as cell viability after 48 hrs by MTT assay; format: functional, cell-based; settings: MCF7, 48 h; in short: as §2
[23] = system: MCF-10A; assay: Cytotoxicity against human MCF-10A cells assessed as cell viability after 48 hrs by MTT assay; format: cell-based; in short: as §2

`CC(C)[C@H]1CC[C@H](C)C[C@@H]1O[C@H]1OC(=O)C(Cl)=C1N1CCN([C@@H]2O[C@@H]3O[C@@]4(C)CC[C@H]5[C@H](C)CC[C@@H]([C@H]2C)[C@@]35OO4)CC1` showed an IC50 [1] of 520 nM and an IC50 [2] of 640 nM.
`COC1OC(=O)C(Br)=C1N1CCN([C@@H]2O[C@@H]3O[C@@]4(C)CC[C@H]5[C@H](C)CC[C@@H]([C@H]2C)[C@@]35OO4)CC1` (stereo partly drawn) gave an IC50 [1] of 290 nM and an IC50 [2] of 260 nM.
With `C[C@H]1[C@H](N2CCN(C3=C(Cl)C(=O)OC3O[C@H]3CC4CCC3(C)C4(C)C)CC2)O[C@@H]2O[C@@]3(C)CC[C@H]4[C@H](C)CC[C@@H]1[C@@]24OO3` (stereo partly drawn) the IC50 [1] was 570 nM and the IC50 [2] was 460 nM.
With `COC1OC(=O)C(Cl)=C1N1CCN([C@@H]2O[C@@H]3O[C@@]4(C)CC[C@H]5[C@H](C)CC[C@@H]([C@H]2C)[C@@]35OO4)CC1` (stereo partly drawn) the IC50 [1] was 260 nM, the IC50 [2] was 320 nM and the viability at 0.1 µg/mL [3] was 88.6%. The Activity [4] was 4.26%, the Activity [5] was 3.21% and the Activity [6] was 0.14%. The viability at 10 µg/mL [7] was 82.1%, the Activity [8] was 8.77% and the Activity [9] was 6.06%. For the same compound, the Activity [10] was 0.49%, the viability at 100 µg/mL [11] was 60.3% and the Activity [12] was 20.35%. The Activity [13] was 14.42%, the Activity [14] was 0.73% and the IC50 [15] was 110 nM. It also gave an IC50 [16] of 100 nM, an IC50 [17] of 100 nM and an IC50 [18] of 100 nM. It also gave an IC50 [19] of 160 nM, an IC50 [20] of 100 nM and an IC50 [21] of 100 nM. For the same compound, the IC50 [22] was 80 nM and the IC50 [23] was 220 nM.
Compound `C[C@H]1[C@H](N2CCN(C3=C(Br)C(=O)O[C@@H]3O[C@H]3CC4CCC3(C)C4(C)C)CC2)O[C@@H]2O[C@@]3(C)CC[C@H]4[C@H](C)CC[C@@H]1[C@@]24OO3` has an IC50 [1] of 480 nM and an IC50 [2] of 480 nM.
With `CC(C)[C@H]1CC[C@H](C)C[C@@H]1O[C@H]1OC(=O)C(Br)=C1N1CCN([C@@H]2O[C@@H]3O[C@@]4(C)CC[C@H]5[C@H](C)CC[C@@H]([C@H]2C)[C@@]35OO4)CC1` the IC50 [1] was 390 nM and the IC50 [2] was 360 nM.
In the case of `CCOC1OC(=O)C(Cl)=C1N1CCN([C@@H]2O[C@@H]3O[C@@]4(C)CC[C@H]5[C@H](C)CC[C@@H]([C@H]2C)[C@@]35OO4)CC1` (stereo partly drawn), the IC50 [1] is reported as 560 nM and the IC50 [2] is reported as > 700 nM.
For `CCOC1OC(=O)C(Br)=C1N1CCN([C@@H]2O[C@@H]3O[C@@]4(C)CC[C@H]5[C@H](C)CC[C@@H]([C@H]2C)[C@@]35OO4)CC1` (stereo partly drawn), the IC50 [1] was 430 nM and the IC50 [2] was 500 nM.
With `C[C@H]1[C@H](O)O[C@@H]2O[C@@]3(C)CC[C@H]4[C@H](C)CC[C@@H]1[C@@]24OO3` the IC50 [1] was > 700 nM and the IC50 [2] was 220 nM.
With `C[C@@H]1CC[C@H]2[C@@H](C)C(=O)O[C@@H]3O[C@@]4(C)CC[C@@H]1[C@]32OO4` [ARTEMISININ] the IC50 [1] was 630 nM and the IC50 [2] was 430 nM.
Compound `CC[C@]1(O)C[C@H]2CN(CCc3c([nH]c4ccccc34)[C@@](C(=O)OC)(c3cc4c(cc3OC)N(C=O)[C@H]3[C@@](O)(C(=O)OC)[C@H](OC(C)=O)[C@]5(CC)C=CCN6CC[C@]43[C@@H]65)C2)C1` [VINCRISTINE] has an IC50 [1] of 270 nM and an IC50 [2] of 300 nM.
